Measurements reported in ChEMBL document CHEMBL1130067, “Pyridazinodiazepines as a high-affinity, P2-P3 peptidomimetic class of interleukin-1 beta-converting enzyme inhibitor” (J Med Chem, 1997).
Peptide text beside a SMILES is read from it. * marks the point of attachment. Cbz = O=C(OCc1ccccc1)*

Assays:
Caspase-1 (Homo sapiens) = target: T1, Caspase-1 (Homo sapiens) (UniProt P29466); experiment: Second order rate constants were tested for inhibition of IL-1 beta converting enzyme (ICE)
T1 sequence (whole entry): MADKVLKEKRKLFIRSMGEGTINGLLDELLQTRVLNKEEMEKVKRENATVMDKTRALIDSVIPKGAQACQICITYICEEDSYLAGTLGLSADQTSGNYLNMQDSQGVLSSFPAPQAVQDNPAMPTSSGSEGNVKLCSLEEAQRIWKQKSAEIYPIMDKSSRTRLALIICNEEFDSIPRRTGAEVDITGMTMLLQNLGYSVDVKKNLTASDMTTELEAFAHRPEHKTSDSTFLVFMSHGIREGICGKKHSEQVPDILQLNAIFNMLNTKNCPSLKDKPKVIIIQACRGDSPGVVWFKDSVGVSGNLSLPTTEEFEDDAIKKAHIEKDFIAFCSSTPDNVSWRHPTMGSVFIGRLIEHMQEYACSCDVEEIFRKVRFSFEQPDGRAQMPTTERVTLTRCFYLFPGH
In short: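 Fluorogenic progress-curve assay: ICE in 10 mM HEPES pH 7.5, 25% glycerol, 1 mM DTT, with 10 µM Suc-Tyr-Val-Ala-Asp-AMC; read at 37 °C over 30 min. Inactivation rates are taken from nonlinear progress curves by the Tian–Tsou method, giving second-order rate constants. Determinations are in triplicate, standard error <10%.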

Caspase-1 = target: T2, Caspase-1 (Homo sapiens, UniProt P29466); experiment: Reversible Inhibition constants against IL-1 beta converting enzyme (ICE)
T2 sequence (P29466 whole entry): T1 sequence (whole entry)
In short: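 Fluorescence progress curves are recorded at 37 °C over 30 min. Ki for reversible inhibitors is derived by a method from a cited reference. Determinations are in triplicate, standard error <10%.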

Homo sapiens = species: Homo sapiens; experiment: Inhibitory concentration against IL1-beta production in human monocytes; type: functional

K obs / 1 (Caspase-1 (Homo sapiens))	SMILES	further results
413000 M⁻¹ s⁻¹	O=C(O)C[C@H](NC(=O)[C@@H]1CCCN2C(=O)CC[C@H](NC(=O)OCc3ccccc3)C(=O)N12)C(=O)COc1cc(C(F)(F)F)nn1-c1ccccc1	
340000 M⁻¹ s⁻¹	Cc1nccn1Cc1ccc(C(=O)N[C@H]2CCC(=O)N3CCC[C@@H](C(=O)N[C@@H](CC(=O)O)C(=O)COC(=O)c4c(Cl)cccc4Cl)N3C2=O)cc1	
44000 M⁻¹ s⁻¹	O=C(O)C[C@H](NC(=O)CN1C(=O)[C@@H](NC(=O)OCc2ccccc2)COc2ccccc21)C(=O)COC(=O)c1c(Cl)cccc1Cl	
	O=C[C@H](CC(=O)O)NC(=O)[C@@H]1CCCN2C(=O)CC[C@H](NC(=O)OCc3ccccc3)C(=O)N12	Ki (Caspase-1): 25 nM
800000 M⁻¹ s⁻¹	O=C(O)CCCc1ccc(C(=O)N[C@H]2CCC(=O)N3CCC[C@@H](C(=O)N[C@@H](CC(=O)O)C(=O)COc4cc(C(F)(F)F)nn4-c4ccc(Cl)cc4)N3C2=O)cc1	
200000 M⁻¹ s⁻¹	CC(C)[C@H](NC(=O)c1ccc(CN2CCN(C)CC2)cc1)C(=O)N[C@@H](C)C(=O)N[C@@H](CC(=O)O)C(=O)COc1cc(C(F)(F)F)nn1-c1ccc(Cl)cc1	
110000 M⁻¹ s⁻¹	CSc1ccc(C(=O)Nc2cnc(-c3ccc(F)cc3)n(CC(=O)N[C@@H](CC(=O)O)C(=O)COc3cc(C(F)(F)F)nn3-c3ccc(Cl)cc3)c2=O)cc1	
	O=C[C@H](CC(=O)O)NC(=O)[C@@H]1CCCN2C(=O)CC[C@H](NC(=O)c3ccc(OCC(=O)O)cc3)C(=O)N12	Ki (Caspase-1): 1 nM
	O=C[C@H](CC(=O)O)NC(=O)[C@@H]1CCCN2C(=O)CC[C@H](NC(=O)c3ccccc3)C(=O)N12	Ki (Caspase-1): 5 nM; IC50 (Homo sapiens): 1000 nM
432000 M⁻¹ s⁻¹	CC(C)[C@H](NC(=O)OCc1ccccc1)C(=O)N[C@@H](C)C(=O)N[C@@H](CC(=O)O)C(=O)COC(=O)c1c(Cl)cccc1Cl	
	CC(C)[C@H](NC(=O)OCc1ccccc1)C(=O)N[C@@H](C)C(=O)N[C@@H](CC(=O)O)C(=O)O (Cbz-Val-Ala-Asp-OH)	Ki (Caspase-1): 15 nM
572000 M⁻¹ s⁻¹	O=C(O)C[C@H](NC(=O)[C@@H]1CCCN2C(=O)CC[C@H](NC(=O)OCc3ccccc3)C(=O)N12)C(=O)COC(=O)c1c(Cl)cccc1Cl	
437000 M⁻¹ s⁻¹	O=C(O)C[C@H](NC(=O)[C@@H]1CCCN2C(=O)CC[C@H](NC(=O)OCc3ccccc3)C(=O)N12)C(=O)COc1cc(C(F)(F)F)nn1-c1ccc(Cl)cc1	
1.22e+06 M⁻¹ s⁻¹	O=C(O)CSc1ccc(C(=O)N[C@H]2CCC(=O)N3CCC[C@@H](C(=O)N[C@@H](CC(=O)O)C(=O)COc4cc(C(F)(F)F)nn4-c4ccc(Cl)cc4)N3C2=O)cc1	
162000 M⁻¹ s⁻¹	CN(C)Cc1ccc(C(=O)N[C@H]2CCC(=O)N3CCC[C@@H](C(=O)N[C@@H](CC(=O)O)C(=O)COc4cc(C(F)(F)F)nn4-c4ccc(Cl)cc4)N3C2=O)cc1	
800000 M⁻¹ s⁻¹	CSc1ccc(C(=O)N[C@H](C(=O)N[C@@H](C)C(=O)N[C@@H](CC(=O)O)C(=O)COc2cc(C(F)(F)F)nn2-c2ccccc2)C(C)C)cc1	
340000 M⁻¹ s⁻¹	CC(C)[C@H](NC(=O)OCc1ccccc1)C(=O)N[C@@H](C)C(=O)N[C@@H](CC(=O)O)C(=O)COc1cc(C(F)(F)F)nn1-c1ccc(Cl)cc1	
31800 M⁻¹ s⁻¹	C[C@@H](C(=O)N[C@@H](CC(=O)O)C(=O)COc1cc(C(F)(F)F)nn1-c1ccccc1)N1CC[C@H](NC(=O)OCc2ccccc2)C1=O	
268000 M⁻¹ s⁻¹	O=C(O)C[C@H](NC(=O)Cn1c(-c2ccc(F)cc2)ncc(NC(=O)OCc2ccccc2)c1=O)C(=O)COC(=O)c1c(Cl)cccc1Cl	
114000 M⁻¹ s⁻¹	O=C(O)C[C@H](NC(=O)CN1C(=O)[C@@H](NC(=O)OCc2ccccc2)COc2ccccc21)C(=O)COc1cc(C(F)(F)F)nn1-c1ccc(Cl)cc1	
310000 M⁻¹ s⁻¹	O=C(O)C[C@H](NC(=O)Cn1c(-c2ccc(F)cc2)ncc(NC(=O)OCc2ccccc2)c1=O)C(=O)COc1cc(C(F)(F)F)nn1-c1ccc(Cl)cc1	
425000 M⁻¹ s⁻¹	O=C(O)C[C@H](NC(=O)[C@@H]1CCCN2C(=O)CC[C@H](NC(=O)c3ccc(CN4CCOCC4)cc3)C(=O)N12)C(=O)COC(=O)c1c(Cl)cccc1Cl	
42000 M⁻¹ s⁻¹	O=C(O)C[C@H](NC(=O)[C@@H]1CS[C@H]2CC[C@H](NC(=O)OCc3ccccc3)C(=O)N21)C(=O)COc1cc(C(F)(F)F)nn1-c1ccccc1	
210000 M⁻¹ s⁻¹	CN1CCN(Cc2ccc(C(=O)N[C@H]3CCC(=O)N4CCC[C@@H](C(=O)N[C@@H](CC(=O)O)C(=O)COC(=O)c5c(Cl)cccc5Cl)N4C3=O)cc2)CC1	
186000 M⁻¹ s⁻¹	CC(C)[C@H](NC(=O)c1ccc(CN2CCOCC2)cc1)C(=O)N[C@@H](C)C(=O)N[C@@H](CC(=O)O)C(=O)COc1cc(C(F)(F)F)nn1-c1ccccc1	
